MT stabilizer – microtubule stabilization, imaging screen; HeLa tubulin immunostaining HCS, 24 h; share of cells brighter than vehicle mean+2SD; % tubulin-high responders, % at 10 µM; 200,000 tested, 0.83% active;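 active = plate Z-score above 3 for both tubulin-high and condensed-nucleus cell shares, with cell loss under 80%, at 10 µM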;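 also: anti alpha tubulin signal scored within the nucleus-defined area of each cell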
Insulin prom inh – TRM-6 insulin promoter activity inhibition. TRM-6 cells, insulin promoter-eGFP reporter, imaging; reporter expression induced with tamoxifen. inhibition, % at 2 µM. 130,000 tested, 0.9% active;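 active = inhibition above the mean plus 3 SD, with well images judged a real hit on visual review, cut at about 60% in these data, passing the limit was not always enough; inconclusive = inhibition over the cutoff but images rejected on review; inactive = inhibition not above the cutoff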
HSV augment – HSV replication enhancement; HSV replication augmentation in cells, fold increase; maximum fold increase; 220,000 tested, 0.005% active; AID 1956; in the data active = maximum fold increase above about 1.5; inconclusive = no clear call, values can overlap the other calls; tested in PC3 cells
ROMK mod – modulates human ROMK potassium channel activity | 130,000 tested, 2% active | Tet-inducible ROMK, thallium flux fluorescence; actives lie on both sides | B-score at 10 µM | P48048;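 active = signal ratio slope over the read window, or its plate-corrected B-score, at least 3 SD from the plate mean, either direction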;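 also: B-score of the F/F0 ratio slope over 7 to 12 s after thallium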
Target sequence (P48048 whole entry, looked up): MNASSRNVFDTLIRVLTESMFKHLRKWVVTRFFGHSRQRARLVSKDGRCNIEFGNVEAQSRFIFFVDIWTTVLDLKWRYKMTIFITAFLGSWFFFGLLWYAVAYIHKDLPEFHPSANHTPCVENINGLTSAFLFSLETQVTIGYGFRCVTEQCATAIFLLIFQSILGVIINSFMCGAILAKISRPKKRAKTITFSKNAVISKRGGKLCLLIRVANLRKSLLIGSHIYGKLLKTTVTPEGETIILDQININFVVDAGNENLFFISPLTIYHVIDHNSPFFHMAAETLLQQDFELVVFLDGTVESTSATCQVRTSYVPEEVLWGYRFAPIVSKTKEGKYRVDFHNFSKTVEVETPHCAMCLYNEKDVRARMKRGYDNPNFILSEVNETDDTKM
b-catenin transl – beta-catenin nuclear translocation modulation; AID 1665; nuclear translocation activity, % at 5 µM; 190,000 tested, 0.3% active; HeLa beta-catenin nuclear translocation, immunofluorescence imaging;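 active = nuclear translocation activity above 50% at 5 µM, with a well cell count of 50 or more; inconclusive = wells under 50 cells across six images, flagged as toxic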;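 also: per-cell ratio of nuclear to cytoplasmic median beta-catenin stain intensity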
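test system = HeLa cells, endogenous beta-catenin | dosing = single 5 µM dose plus 0.02–20 µM confirmation series | times = compound treatment 24 h, 37°C, 5% CO2 | technique = beta-catenin immunofluorescence imaging with DAPI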
ROMK hit retest – confirmation of human ROMK potassium channel modulators; 3,000 tested, 54% active; normalized thallium flux (F/F0 slope) at 10 µM; AID 1917; ROMK thallium flux, fluorescence ratio; active compounds read low; shares compounds with ROMK mod;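 active = Flux at 10 µM at least 3 SD below or above vehicle control mean in one or both replicates; inconclusive = no clear call, values can overlap the other calls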
Large screens that a line does not name were inactive (follow-up assays come after a bar, where shown). An excerpt weighted towards active compounds, which were near 2.4% of everything screened.

COc1ccc(CCNC(=O)c2ccc(-c3ccc([N+](=O)[O-])cc3)o2)cc1OC	none (no result: Insulin prom inh, ROMK mod) | ROMK hit retest inactive
Cc1cc(C)nc(NC(=O)CSc2nccc(C)n2)n1	ROMK mod 2.8 (no result: Insulin prom inh) | ROMK hit retest inactive
NS(=O)(=O)c1ccc(CCNC(=O)c2ccc(C#CC3(O)CCCCC3)cc2)cc1	none | ROMK hit retest inactive
CCCCN(CCCC)C(=O)CSc1nnc2n(C)c(=O)c3c4c(sc3n12)CCCC4	ROMK mod -3.6 | ROMK hit retest 0.049
CCc1cc2c(NCC(=O)O)ncnc2s1	none (no result: Insulin prom inh, ROMK mod, b-catenin transl)
C=CC1=C2C=C(C3CC3)N(CCCN(CC)CC)C=C2C(=O)C(C)(OC(=O)c2ccco2)C1=O (stereo unspecified)	none (no result: MT stabilizer, Insulin prom inh, ROMK mod, b-catenin transl)
Cc1noc(C)c1COc1ccc(C(=O)OCC(=O)Nc2ccc3c(c2)OCO3)cc1	none (no result: ROMK mod) | ROMK hit retest inactive
O=C(COC(=O)C12CC3CC(CC(C3)C1)C2)Nc1ccccc1F	none
Cc1csc(NC(=O)c2cc(-c3ccccc3)nc3ccccc23)n1	none (no result: Insulin prom inh, ROMK mod) | ROMK hit retest inactive
CCOC(=O)NC(Nc1sc2c(c1C(=O)OC)CCN(C)C2)(C(F)(F)F)C(F)(F)F	none | ROMK hit retest inactive
CCCCNC(=O)c1cc(C)nc2ccccc12	none (no result: MT stabilizer, Insulin prom inh, ROMK mod)
CCN1CC(CN(C)Cc2nc(-c3cccs3)no2)CC1=O (stereo unspecified)	none
CC(C)(C)OC(=O)CC[C@@H](C(=O)N1CCN(C(=O)OC(C)(C)C)CC1)n1cc(C(CO)NC(=O)OC(C)(C)C)nn1 (stereo partly specified)	none (no result: Insulin prom inh, ROMK mod)
N=c1c2c(-c3ccccc3)c(-c3ccccc3)n(Cc3ccco3)c2ncn1Cc1ccco1	none (no result: ROMK mod)
CCc1ccc(-n2c(=O)c3c(C)c(C(=O)N(C)C)sc3n(CC(=O)NCC3CCCO3)c2=O)cc1 (stereo unspecified)	none
Cc1ccc(N2CCN(C(=O)c3ccccc3)CC2)c(C)c1	none (no result: ROMK mod, b-catenin transl)
C/C(Cl)=C\Cn1c(N2CCCC2)nc2c1c(=O)[nH]c(=O)n2C	none (no result: ROMK mod) | ROMK hit retest inactive
Cn1cc(Br)c(-c2cccc(NC(=O)CCC(=O)O)c2)n1	none (no result: MT stabilizer, Insulin prom inh, ROMK mod)
C=C(c1ccc(OC)cc1)c1ccc(OC)cc1	ROMK mod 1.9, b-catenin transl 88 (no result: HSV augment) | ROMK hit retest inactive
CN(C)c1cc(-c2ccc(Cl)cc2Cl)oc(=O)c1Cl	none (no result: MT stabilizer, Insulin prom inh, ROMK mod)
CCC1Oc2ccc(C)cc2N(CC(=O)N(Cc2ccc(C)o2)C2CCCC2)C1=O (stereo unspecified)	ROMK mod -4.3 (no result: HSV augment) | ROMK hit retest 0.065
CC1C(=NO)C(C)C(c2ccc(N(C)C)cc2)NC1c1ccc(N(C)C)cc1 (stereo unspecified)	ROMK mod -4.37 (no result: Insulin prom inh, HSV augment, b-catenin transl) | ROMK hit retest 0.0669
CN=C1c2c(-c3ccccc3)c3cc(OC)ccc3n2CCN1C	ROMK mod -3.69 (no result: b-catenin transl) | ROMK hit retest 0.0668
COc1ccc(-c2c[n+](CC(=O)OC3CC(C)CCC3C(C)C)c3n2CCC3)cc1 (stereo unspecified)	none (no result: Insulin prom inh, ROMK mod) | ROMK hit retest 0.051
COCCNC(=O)c1cc(-c2ccc3c(c2)OCO3)on1	none (no result: Insulin prom inh, HSV augment, ROMK mod) | ROMK hit retest inactive
COc1ccc(Cc2nn3c(-c4cc(OC)c(OC)c(OC)c4)nnc3s2)cc1	ROMK mod -2.6 | ROMK hit retest inconclusive
CCC(c1nnc(SCC(=O)Nc2nnc(-c3ccccc3)o2)n1Cc1ccccc1)N(C)C (stereo unspecified)	none (no result: Insulin prom inh)
CCOC(=O)c1c(N)sc(C(=O)OC)c1C	none (no result: Insulin prom inh)
Cc1cccc(Oc2ccc(NC(=O)c3ccccc3C(=O)O)cc2)c1C	ROMK mod 1.6 (no result: Insulin prom inh) | ROMK hit retest inactive
O=C(NCc1ccccc1)c1ccc(Br)cc1	ROMK mod -4.5 (no result: Insulin prom inh) | ROMK hit retest inconclusive
Cc1cccc(N2C(N)=C(C#N)C(C#N)(C#N)C2c2ccccc2)c1 (stereo unspecified)	none (no result: Insulin prom inh, ROMK mod) | ROMK hit retest 0.056
Cc1cc(C)cc(NC(=O)N2CCN(C/C=C/c3ccccc3)CC2)c1	ROMK mod -4.2 (no result: Insulin prom inh) | ROMK hit retest 0.067
COc1ccc(C2CC(=O)c3c(C)nc(N4CCN(Cc5ccccc5)CC4)nc3C2)cc1OC (stereo unspecified)	none (no result: Insulin prom inh)
COc1ccc(C(=O)OCCNC(=O)c2c(Cl)nc3ccccn23)cc1	none (no result: ROMK mod) | ROMK hit retest 0.0587
CC(CN1CCNCC1)(NS(=O)(=O)c1ccccc1)c1ccccc1 (stereo unspecified)	ROMK mod -4.5 | ROMK hit retest 0.062
CC1CCN(CCCCOc2ccc(Br)cc2)CC1	none | ROMK hit retest inconclusive
O=C(/C(=C/c1ccncc1)n1ccnc1)c1ccc(Cl)cc1Cl	ROMK mod -7.9 (no result: MT stabilizer, Insulin prom inh) | ROMK hit retest 0.03
CC(C)(C)c1ccc(S(=O)(=O)N(CCCN2CCOCC2)Cc2cccs2)cc1	ROMK mod -3.5 | ROMK hit retest 0.052
CC(C)[C@@H]1CC[C@@H](C)C[C@H]1OC(=O)C[n+]1cc(-c2ccc(Cl)cc2)n2c1CCCCC2	none (no result: MT stabilizer, Insulin prom inh, ROMK mod) | ROMK hit retest 0.035
C/C(=N\NC(=O)c1ccc(CSc2nc(C)cc(C)n2)cc1)c1ccco1	none
Cc1cc(C)c2oc(C(=O)Nc3ccc(S(=O)(=O)N4CCCC(C)C4)cc3)cc(=O)c2c1 (stereo unspecified)	none (no result: ROMK mod)
CC1=Nc2cc(C(=O)O)ccc2Sc2ccc(C)cc21	none
COc1ccc(C/C(O)=C(\C#N)c2nc3ccccc3s2)cc1	ROMK mod -3.1 (no result: b-catenin transl) | ROMK hit retest 0.06
O=[N+]([O-])c1cccc(CNc2ccc3c(c2)CCC3)c1	none (no result: b-catenin transl)
Cc1[nH]n(-c2ccc(C(=O)O)cc2)c(=O)c1CCO	ROMK mod 3.8 | ROMK hit retest inactive
CCOc1cc2oc(=O)c3c(c2cc1Cl)CCC3	none | ROMK hit retest inactive
COc1ccc(CCn2ccc(O)c(Cc3c(F)cccc3Cl)c2=O)cc1OC	none
CC(C)N(CCn1c(=S)[nH]c2ccccc2c1=O)C(C)C	ROMK mod 3.22 (no result: b-catenin transl) | ROMK hit retest 0.0678
COC1=NS(=O)(=O)c2ccccc21	none (no result: Insulin prom inh, ROMK mod)
Cc1ccc(S(=O)(=O)N2c3ccc(S(N)(=O)=O)cc3CC2C)cc1 (stereo unspecified)	none
O=C(CCC1N=C2c3ccccc3N=C(SCc3ccc(F)cc3)N2C1=O)NCc1ccco1 (stereo unspecified)	none (no result: b-catenin transl)
COc1ccc([N+](=O)[O-])cc1NC(=O)c1ccc(Br)s1	none (no result: Insulin prom inh)
CCNc1nc(-c2ccc(OC(F)F)cc2)c(C)s1	ROMK mod -4.5 (no result: Insulin prom inh) | ROMK hit retest 0.062
N#C/C(=C\c1ccc(Cl)cc1)c1n[nH]c(Cn2cncn2)n1	ROMK mod -4.1 | ROMK hit retest 0.047
O=C(Nc1nc(-c2ccccc2)cs1)C1CCCO1 (stereo unspecified)	none (no result: b-catenin transl)
COc1ccc(C(=O)Nc2ccc(C(=O)NCCc3ccc(OC)c(OC)c3)cc2)cc1	ROMK mod 3.2 (no result: Insulin prom inh) | ROMK hit retest inactive
CN(C)C(=O)/C(=C\c1ccc(-c2cccc([N+](=O)[O-])c2)o1)NC(=O)c1ccccc1	none
